A word on the IC50: it is the concentration needed to halve the response being measured.

23 molecules from paper PMC10209631 (RSC Advances, 2023) can be followed below.

Data set [1] relates to normal fibroblasts (WI-38). Briefly: Cytotoxicity. The note with it: for IC50: read-out: IC50, normal fibroblasts WI-38; for selectivity index (SI): SI = WI-38 IC50/IC50 against cancer cells; for toxicity to the normal fibroblasts (in words): WI-38 versus cancer cells.
A further data set has as its system HepG2. Briefly: Antiproliferative activity. Format: cell-based. As to conditions: Homo sapiens, HepG2, 48 h, read-out: antiproliferative activity IC50, HepG2.
Data set [2] relates to MCF-7 cells. Briefly: Cell cycle analysis. Format: cell-based, human. The note with it: MCF7, IC50 concentration, 48 h.
Data set [3] deals with MCF-7 cells. Briefly: Apoptosis assay by annexin V-PI. Format: cell-based, human. As to conditions: MCF7, IC50 concentration, 48 h; for necrotic cells (upper left quadrant, UL): DMSO 0.1%. In a few lines: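 MCF-7 cells seeded at 1 × 10⁵ cells per mL and held overnight at 37 °C, 5% CO₂. Test compound or DMSO added in fresh medium for 48 h. Cells trypsinized, washed twice in PBS, and stained 15 min with annexin V-FITC plus propidium iodide in binding buffer. Flow cytometry scored early apoptotic (LR), late apoptotic (UR) and necrotic (UL) quadrants.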

Where two headings read alike, the source gives them in different places.

Regarding `Nc1nnc(NC(=O)c2ccccc2)s1` [Compound 2, N-(5-Amino-1,3,4-thiadiazol-2-yl)benzamide], the IC50 in data set [1] (Homo sapiens, WI-38, 48 h) came out at 17.6 ± 4.1 µM; in the data set with HepG2, 14.1 ± 1.5 µM. In addition, in data set [1], the “selectivity index (SI)” value worked out at 1.0.
For `N#CC(=Cc1ccc(Cl)cc1)C(=O)Nc1nnc(NC(=O)c2ccccc2)s1` [Compound 7b, N-(5-(3-(4-Chlorophenyl)-2-cyanoacrylamido)-1,3,4-thiadiazol-2-yl)benzamide], the IC50 turned out to be 42.1 ± 2.7 µM in data set [1] (Homo sapiens, WI-38, 48 h) and 14.7 ± 2.1 µM in the data set on HepG2. Moreover, the “selectivity index (SI)” value in data set [1] was found to be 2.4.
Take `O=C(Nc1nnc(NC(=O)c2cc3ccccc3oc2=O)s1)c1ccccc1` [Compound 5, N-(5-Benzamido-1,3,4-thiadiazol-2-yl)-2-oxo-2H-chromene-3-carboxamide]: the IC50 stood at 91.2 ± 4.6 µM in data set [1] (Homo sapiens, WI-38, 48 h) and 63.9 ± 8.9 µM in the data set on HepG2. The “selectivity index (SI)” value in data set [1] is 1.5.
The like results for `N#CC(=Cc1ccc([N+](=O)[O-])cc1)C(=O)Nc1nnc(NC(=O)c2ccccc2)s1` [Compound 7e, N-(5-(2-Cyano-3-(4-nitrophenyl)acrylamido)-1,3,4-thiadiazol-2-yl)benzamide] were, in that order, 23.4 ± 3.6 µM, 56.3 ± 7.8 µM and 0.4.
Take `N=c1oc2ccccc2cc1C(=O)Nc1nnc(NC(=O)c2ccccc2)s1` [Compound 4, N-(5-Benzamido-1,3,4-thiadiazol-2-yl)-2-imino-2H-chromene-3-carboxamide]: the IC50 in data set [1] (Homo sapiens, WI-38, 48 h) stood at 29.4 ± 2.2 µM. In data set [1], the “selectivity index (SI)” value turned out to be 1.3 and the “toxicity to the normal fibroblasts (in words)” value (“toxicity” below) is recorded as “toxic to the normal fibroblasts”. The IC50 with HepG2 was 48.5 ± 2.9 µM.
On to `COc1ccc(C=C(C#N)C(=O)Nc2nnc(NC(=O)c3ccccc3)s2)cc1` [Compound 6b, N-(5-(2-Cyano-3-(4-methoxyphenyl)acrylamido)-1,3,4-thiadiazol-2-yl)benzamide], for which, in data set [1] (Homo sapiens, WI-38, 48 h), the IC50 is 50.4 ± 0.9 µM. Besides, in data set [1], the “selectivity index (SI)” value is recorded as 4.9. Further, the half-maximal inhibitory concentration (IC50) in the data set on HepG2 came to 15.9 ± 1.3 µM. In addition, the “sub-G1 percent of cells” value in the data set with MCF-7 cells [2] (DMSO 7.4%) is recorded as 53.6%. For the same molecule, in the data set on MCF-7 cells [3], the “induction of apoptosis (in words)” value is on record as “did not induce apoptosis” and the “necrotic cells (upper left quadrant, UL)” value was 12.5%.
For the molecule `N#CC(C(=O)Nc1nnc(NC(=O)c2ccccc2)s1)=C1Oc2cccnc2O1` [Compound 20, N-(5-(2-([1,3]dioxolo[4,5-b]pyridin-2-ylidene)-2-cyanoacetamido)-1,3,4-thiadiazol-2-yl)benzamide], the IC50 in data set [1] (Homo sapiens, WI-38, 48 h) amounted to 42.7 ± 2.7 µM; with HepG2 it was 29.6 ± 3.1 µM. The “selectivity index (SI)” value in data set [1] is reported as 1.5.
Regarding `N#CC(C(=O)Nc1nnc(NC(=O)c2ccccc2)s1)=C1SC(=O)CN1c1ccccc1` [Compound 12, N-(5-(2-Cyano-2-(5-oxo-3-phenylthiazolidin-2-ylidene)acetamido)-1,3,4-thiadiazol-2-yl)benzamide], the IC50 was over 100 µM in data set [1] (Homo sapiens, WI-38, 48 h) and 69.5 ± 6.5 µM with HepG2.
`COc1cccc2c1C(=O)c1c(O)c3c(c(O)c1C2=O)C[C@@](O)(C(=O)CO)C[C@@H]3O[C@H]1C[C@H](N)[C@H](O)[C@H](C)O1` [DOX, Doxorubicin, reference compound]: in the data set on HepG2, the half-maximal inhibitory concentration (IC50) came to 4.5 ± 0.2 µM.
Take “N-(5-(2-Cyano-2-(4,6-dioxo-1-phenylpiperidin-2-ylidene)acetamido)-1,3,4-thiadiazol-2-yl)benzamide [Compound 13]”: the “selectivity index (SI)” value in data set [1] came to 0.5. Also, the IC50 in data set [1] (MTT, 48 h, mean ±SEM, three independent experiments) is 23.6 ± 3.2 µM.
Consider `N#CC(C(=O)Nc1nnc(NC(=O)c2ccccc2)s1)=C1Nc2ccccc2O1` [Compound 19, N-(5-(2-(Benzo[d]oxazol-2(3H)-ylidene)-2-cyanoacetamido)-1,3,4-thiadiazol-2-yl)benzamide], for which the half-maximal inhibitory concentration (IC50) came to 60.3 ± 3.7 µM in data set [1] (Homo sapiens, WI-38, 48 h) and 19.4 ± 1.5 µM in the data set on HepG2. Besides, in data set [1], the “selectivity index (SI)” value is listed as 6.1. The “cells arrested at G2/M” value in the data set on MCF-7 cells [2] (DMSO 4.6%) is on record as 23.3%. Also, the “necrotic cells (upper left quadrant, UL)” value in the data set on MCF-7 cells [3] was found to be 15%. The “early apoptosis (lower-right quadrant, LR)” value in the data set on MCF-7 cells [3] (DMSO 3.2%) is on record as 15%.
Consider `N#CC(C(=O)Nc1nnc(NC(=O)c2ccccc2)s1)C(=S)Nc1ccccc1` (centres unmarked) [Compound 16, N-(5-(2-Cyano-3-(phenylamino)-3-thioxopropanamido)-1,3,4-thiadiazol-2-yl)benzamide], for which the IC50 in data set [1] (Homo sapiens, WI-38, 48 h) was found to be 85.9 ± 1.9 µM; in the data set on HepG2 it was 14.7 ± 2.3 µM. The “selectivity index (SI)” value in data set [1] is listed as 4.1.
Regarding `N#Cc1c(Nc2ccccc2)n2nc(NC(=O)c3ccccc3)sc2nc1=O` [Compound 15, N-(6-Cyano-7-oxo-5-(phenylamino)-7H-[1,3,4]thiadiazolo[3,2-a]pyrimidin-2-yl)benzamide], the IC50 is 19.4 ± 1.5 µM in data set [1] (Homo sapiens, WI-38, 48 h) and 16.8 ± 1.7 µM in the data set on HepG2. For the same molecule, the “selectivity index (SI)” value in data set [1] stood at 1.4.
For `N#CC(=Cc1ccco1)C(=O)Nc1nnc(NC(=O)c2ccccc2)s1` [Compound 7c, N-(5-(2-Cyano-3-(furan-2-yl)acrylamido)-1,3,4-thiadiazol-2-yl)benzamide], the IC50 in data set [1] (Homo sapiens, WI-38, 48 h) was 22.6 ± 3 µM; in the data set with HepG2, 16.3 ± 1.8 µM. Also, the “selectivity index (SI)” value in data set [1] stood at 0.8.
On to `COc1cc(C=C(C#N)C(=O)Nc2nnc(NC(=O)c3ccccc3)s2)ccc1O` [Compound 7f, N-(5-(2-Cyano-3-(4-hydroxy-3-methoxyphenyl)acrylamido)-1,3,4-thiadiazol-2-yl)benzamide], for which the IC50 in data set [1] (Homo sapiens, WI-38, 48 h) was 14.5 ± 0.3 µM; in the data set with HepG2, 21.3 ± 3.7 µM. In data set [1], the “selectivity index (SI)” value was 0.9.
`N#CCC(=O)Nc1nnc(NC(=O)c2ccccc2)s1` [Compound 3, N-(5-(2-Cyanoacetamido)-1,3,4-thiadiazol-2-yl)benzamide]: the IC50 in data set [1] (Homo sapiens, WI-38, 48 h) was determined as 37.4 ± 2.5 µM; with HepG2 it was 31.3 ± 5.1 µM. Moreover, in data set [1], the “selectivity index (SI)” value turned out to be 1.2.
Turning to `N#CC(=Cc1cccs1)C(=O)Nc1nnc(NC(=O)c2ccccc2)s1` [Compound 7d, N-(5-(2-Cyano-3-(thiophen-2-yl)acrylamido)-1,3,4-thiadiazol-2-yl)benzamide], the IC50 in data set [1] (Homo sapiens, WI-38, 48 h) turned out to be 12.3 ± 1.2 µM; in the data set on HepG2, 66.1 ± 3.5 µM. In addition, the “selectivity index (SI)” value in data set [1] stood at 0.4. In data set [1], the “toxicity” value is reported as “toxic to the normal fibroblasts”.
As to `Cc1cc(C)n(-c2nnc(NC(=O)c3ccccc3)s2)c(=O)c1C#N` [Compound 9, N-(5-(3-Cyano-4,6-dimethyl-2-oxopyridin-1(2H)-yl)-1,3,4-thiadiazol-2-yl)benzamide], the IC50 in data set [1] (Homo sapiens, WI-38, 48 h) was 50.4 ± 0.9 µM; in the data set with HepG2, 39.1 ± 2.7 µM. Further, the “selectivity index (SI)” value in data set [1] worked out at 2.5.
As to `N#CC(=Cc1ccc(Cl)cc1Cl)C(=O)Nc1nnc(NC(=O)c2ccccc2)s1` [Compound 7a, N-(5-(2-Cyano-3-(2,4-dichlorophenyl)acrylamido)-1,3,4-thiadiazol-2-yl)benzamide], the IC50 in data set [1] (Homo sapiens, WI-38, 48 h) came out at 9.18 ± 3.6 µM. In data set [1], the “selectivity index (SI)” value is reported as 1.5 and the “toxicity” value was “toxic to the normal fibroblasts”. Moreover, the IC50 in the data set on HepG2 came out at 6.34 ± 0.9 µM.
Consider `CSC(SC)=C(C#N)C(=O)Nc1nnc(NC(=O)c2ccccc2)s1` [Compound 17, N-(5-(2-Cyano-3,3-bis(methylthio)acrylamido)-1,3,4-thiadiazol-2-yl)benzamide], for which the IC50 in data set [1] (Homo sapiens, WI-38, 48 h) turned out to be 81.2 ± 4.1 µM; with HepG2 it was 12.5 ± 1 µM. Further, in data set [1], the “selectivity index (SI)” value came out at 6.0.
The like results for `N#CC(C(=O)Nc1nnc(NC(=O)c2ccccc2)s1)=C1SCCN1c1ccccc1` [Compound 14, N-(5-(2-Cyano-2-(3-phenylthiazolidin-2-ylidene)acetamido)-1,3,4-thiadiazol-2-yl)benzamide] were, in that order, 53.8 ± 3.4 µM, over 100 µM and 0.8.
The like results for `Cc1cc(-c2ccccc2)n(-c2nnc(NC(=O)c3ccccc3)s2)c(=O)c1C#N` [Compound 10, N-(5-(3-Cyano-4-methyl-2-oxo-6-phenylpyridin-1(2H)-yl)-1,3,4-thiadiazol-2-yl)benzamide] were, in that order, over 100 µM, 19.4 ± 1.5 µM and 1.7.
The like results for `N#CC(C(=O)Nc1nnc(NC(=O)c2ccccc2)s1)=C1Nc2ccccc2N1` [Compound 18, N-(5-(2-Cyano-2-(1,3-dihydro-2H-benzo[d]imidazole-2-ylidene)acetamido)-1,3,4-thiadiazol-2-yl)benzamide] were, in that order, over 100 µM, 47.3 ± 8.2 µM and 1.5.
